Sampled rows, rich in hits. Any-hit rate of the full collection: about 1.7%.
IDE cell inh: human IDE inhibitors in live cells, primary screen, fluorescence polarization, HEK cells, FAbetaB substrate. Insulin-degrading enzyme (Homo sapiens), P14735. FAbetaB cleavage. inhibition, % at 5.59 µM. 320,000 compounds, 0.41% hits. AID 434962, 2010;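 active = percent inhibition above the average of all tested compounds plus 3 SD, set per screening campaign, cut at about 16% in these data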;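 also: IDE supplied by intact live HEK cells; FP after avidin binding of uncleaved biotin substrate so inhibition keeps polarization high; 0% = DMSO wells and 100% = 60 µM reference IDE inhibitor Ii1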
TPT1 inhibitor: Candida albicans TPT1 enzyme inhibitors, primary screen, biochemical, fluorescence polarization; tRNA 2'-phosphotransferase TPT1 (Candida albicans SC5314); inhibition, % at 5 µM; 300,000 compounds, 0.81% hits; recombinant caTPT1, FP RNA substrate dephosphorylation;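 active = inhibition above the mean of all tested compounds plus 3 SD, set per screening campaign, cut at about 24% in these data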;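 also: plate controls were DMSO alone for no effect and ferristatin control at 100 nM for full effect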
Rpn11 inh: Rpn11 (PSMD14) deubiquitinase inhibitors, primary screen, biochemical, fluorescence polarization, uHTS. human 26S proteasome, Ub4-pepOG fluorescence polarization; 20S core pre-blocked with epoxomicin. inhibition, % at 20 µM. 360,000 compounds, 0.59% hits;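 active = inhibition at 20 µM, scaled to each plate's controls, above about 33%, limit read from the data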
Target sequence (O00487 whole entry, looked up): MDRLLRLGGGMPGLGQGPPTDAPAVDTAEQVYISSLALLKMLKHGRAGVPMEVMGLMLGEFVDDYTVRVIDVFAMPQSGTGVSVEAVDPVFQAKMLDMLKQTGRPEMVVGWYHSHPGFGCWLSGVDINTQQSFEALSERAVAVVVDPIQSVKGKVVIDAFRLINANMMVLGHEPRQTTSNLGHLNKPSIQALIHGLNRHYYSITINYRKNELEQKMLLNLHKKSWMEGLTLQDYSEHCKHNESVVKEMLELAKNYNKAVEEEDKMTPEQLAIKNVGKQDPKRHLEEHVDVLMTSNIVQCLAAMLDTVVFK
HNF4A DNA FP: change in binding of human HNF4A to DNA, primary screen, biochemical, fluorescence polarization, FITC-DNA; Hepatocyte nuclear factor 4-alpha (Homo sapiens), P41235; 1 h; activity change, % at 10 µM; 360,000 compounds, 0.3% hits; in the data active = activity change above about 30%, passing the limit was not always enough
Target sequence (P41235 whole entry, looked up): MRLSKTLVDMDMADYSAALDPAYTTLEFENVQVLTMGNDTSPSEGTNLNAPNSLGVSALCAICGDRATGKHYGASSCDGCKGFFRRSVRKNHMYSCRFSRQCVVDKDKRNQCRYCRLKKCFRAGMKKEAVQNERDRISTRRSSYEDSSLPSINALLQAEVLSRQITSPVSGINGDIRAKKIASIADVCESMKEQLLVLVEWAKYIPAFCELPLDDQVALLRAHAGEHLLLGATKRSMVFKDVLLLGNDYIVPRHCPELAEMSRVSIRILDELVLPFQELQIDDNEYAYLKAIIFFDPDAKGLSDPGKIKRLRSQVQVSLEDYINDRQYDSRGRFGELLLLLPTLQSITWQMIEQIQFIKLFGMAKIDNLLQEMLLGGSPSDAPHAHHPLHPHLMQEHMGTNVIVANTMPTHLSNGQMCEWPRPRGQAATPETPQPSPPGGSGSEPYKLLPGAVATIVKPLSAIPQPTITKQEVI
IDE act: human IDE activators in live cells, primary screen, fluorescence polarization, HEK cells, FAbeta-B substrate; Insulin-degrading enzyme (Homo sapiens), P14735; FAbeta-B cleavage; 0% vehicle, 100% cell-free pure enzyme wells; activation, % at 5.96 µM; 340,000 compounds, 0.073% hits; AID 493087, 2011;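 active = activation above the mean of all tested compounds plus 3 SD, set per screening campaign, cut at about 17% in these data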
CSN deneddyl inh: inhibitors of CSN-mediated cullin deneddylation, primary screen, biochemical, fluorescence polarization, uHTS; COP9 signalosome complex subunit 5 (Homo sapiens), Q92905; Purified CSN, SCF-Nedd8-OG deneddylation; inhibition, % at 12.5 µM; 360,000 compounds, 0.38% hits;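 active = pattern-corrected inhibition above about 35%, with an unprinted fluorescence ratio check between 0.5 and 1.5, limit read from the data, passing the limit was not always enough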;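 also: 0% = enzyme with substrate and 100% = substrate without enzyme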
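Assay system: Purified human Csn5 enzyme expressed in HEK293T cells | Amount: Enzyme 0.24 nM | Measured by: Fluorescence polarization readout | Medium: Tris/NaCl/DTT buffer, pH 7.5 | Compound dosing: One concentration, 12.5 µM, 0.25% DMSO | Times: 90 min incubation of compound, enzyme and substrate at room temperature | Control set: no-enzyme wells high, enzyme-with-substrate wells low | Read-out: % inhibition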
Rpn11 confirm: Rpn11 (PSMD14) deubiquitinase inhibitors, confirmation, biochemical, fluorescence polarization, single concentration; shares compounds with Rpn11 inh; purified human 26S proteasome, Ub4-pepOG fluorescence polarization; proteasome pretreated with epoxomicin; inhibition, % at 20 µM; 1,900 compounds, 29% hits; AID 602318, 2012
MMP-2 inh: MMP-2 enzyme inhibition, confirmation, counter-screen for RPN11 inhibitor project, biochemical, fluorescence, single concentration; 1,900 compounds, 4% hits; AID 602330, 2012; recombinant MMP-2, FRET peptide cleavage fluorescence; inhibition, % at 20 µM; shares compounds with Rpn11 inh;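 also: human MMP-2 activated beforehand with APMA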
Thrombin FP: bovine thrombin protease inhibition, confirmation, counter-screen for Rpn11 inhibitor project, biochemical, fluorescence polarization, single concentration | 1,900 compounds, 13% hits | AID 602333, 2012 | shares compounds with Rpn11 inh | inhibition, % at 20 µM | bovine thrombin cleavage of Ub4-pepOG;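 active = mean inhibition at least 40% at 20 µM, or signal 3 deviations below plate average, so some actives read negative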;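 also: plate controls were thrombin with DMSO for no effect and buffer wells lacking thrombin for full effect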
Numbers without * were called inactive; nt = not tested or not shown. Rule as the data show it, unless noted: active = inhibition above about 40%; inactive = the rest.

SMILES | IDE cell inh | TPT1 inhibitor | Rpn11 inh | HNF4A DNA FP | IDE act | CSN deneddyl inh | Rpn11 confirm | MMP-2 inh | Thrombin FP
COc1cc(CN2CCN(CCCc3ccccc3)C(CCO)C2)cc(OC)c1O (stereo not given) | -3.8 | 2.0 | -0.5 | -1.1 | 0.1 | 2.3 | nt | nt | nt
COc1ccccc1NC(=O)/C(N=Nc1ccc(C)c(S(=O)(=O)Nc2ccccc2Cl)c1)=C(\C)O | 3.1 | nt | 1.0 | 4.2 | 3.1 | -5.7 | nt | nt | nt
CC1(C(=O)O)Sc2[nH]c(=O)sc2C2c3ccccc3OC(=O)C21 (stereo not given) | 2.0 | -6.9 | 48.5* | 39.1* | -0.4 | 3.2 | -4.5 | 8.2 | -1.9
Cc1ccc(NC(=O)CN(C)C(=O)c2cccc(-n3cccc3)c2)cc1 | nt | nt | 56.6* | -39.4 | 3.2 | 29.2 | 85.5* | 28.6 | 21.3
Cc1ccc(S(=O)(=O)N(C)CC(=O)O/N=C(\N)c2cccc([N+](=O)[O-])c2)cc1 | -8.6 | 1.4 | 195.7* | 2.3 | 3.2 | 0.1 | 2.4 | -23.4 | -3.4
O=C(CC1Sc2ccccc2NC1=O)NCc1ccccc1 (stereo not given) | 0.6 | -1.5 | 5.8 | 0.2 | 0.7 | 0.3 | nt | nt | nt
CC(=O)NN1C(=O)/C(=C\c2ccc(Br)o2)SC1=S | 5.7 | 5.1 | 50.4* | 95.1 | -1.8 | 33.3 | 12.1 | -19.7 | 17.9
N#CCN1C(=O)NC2(CCCc3sccc32)C1=O (stereo not given) | 1.2 | -2.0 | 1.9 | 2.7 | 0.6 | 5.1 | nt | nt | nt
COc1cccc(CN(C)C(=O)CSCC(=O)Nc2cccc(C)c2)c1OC | -1.7 | nt | 2.7 | -5.8 | -1.5 | 0.3 | nt | nt | nt
O=C(Cn1c(=O)cnc2ccccc21)N1CCN(S(=O)(=O)c2ccccc2Br)CC1 | 9.3 | -3.3 | -5.3 | 4.1 | -4.0 | 3.3 | nt | nt | nt
O=C1c2ccccc2C(=O)c2cc(N3CCCCC3)ccc21 | nt | nt | 42.9* | -6.7 | -2.8 | 20.1 | 24.4 | -17.5 | 20.8
O=C(COc1ccccc1[N+](=O)[O-])NNC(=O)Nc1cccc2ccccc12 | 3.9 | -2.1 | -1.5 | 2.5 | 1.2 | 2.3 | nt | nt | nt
CCN(CC)c1ccc(/C=N/NC(=O)c2cccc(S(=O)(=O)Nc3ccccc3OC)c2)cc1 | 2.0 | 1.5 | 49.7* | 11.2 | -4.3 | 13.7 | 56.6* | -19.3 | 33.1
COc1ccccc1Cc1c(-c2ccc(Cl)cc2)nc2ccc(Br)cn12 | nt | nt | 41.2* | 34.1 | nt | 14.8 | 40.5* | -0.5 | 50.8*
Cc1noc(C)c1NC(=O)N(C)C[C@H]1Oc2ccc(NS(=O)(=O)c3ccc(F)cc3)cc2C(=O)N([C@H](C)CO)C[C@@H]1C | -5.2 | nt | 60.1* | 6.5 | 6.0 | 0.4 | -3.8 | -6.7 | 5.1
Cc1ccc(S(=O)(=O)N2[C@@H](c3ccc(Cl)c(Cl)c3)C(C(=O)O)=C[C@H]2CC2CCCC2)cc1 | -3.6 | nt | 57.1* | -3.4 | 6.2 | 8.6 | 18.7 | -10.6 | 12.5
CCn1c(O)c(/C=N/N=C2CCCC2)c2ccc(C3=NNC(=O)CC3)cc21 | -2.3 | 12.4 | 39.9* | 4.2 | 1.0 | 7.6 | 34.6 | -48.7 | 6.4
CC(C)n1ncc2c(C(=O)NCC(=O)Nc3ccccc3Br)cc(C3CC3)nc21 | -1.3 | nt | -12.8 | 0.7 | 1.9 | -0.1 | nt | nt | nt
CCOC(=O)c1c(C)[nH]c(O)c1C=Nc1ccc(Cl)cc1 | -0.7 | -0.2 | 55.1* | 16.9 | 0.0 | -3.6 | 23.2 | -10.4 | 0.9
CC(=O)c1c(C)oc2ccc(NS(=O)(=O)c3ccc(C)cc3)cc12 | 0.3 | 0.7 | 0.7 | -4.1 | 2.0 | 1.2 | nt | nt | nt
Cc1cc[n+](-c2nc3ccccc3nc2C(=C=[N-])C#N)cc1 | -2.3 | 19.7 | 30.9 | 26.1 | 2.0 | 34.9 | nt | nt | nt
CSc1nc2n(n1)C(C)C1=C(CCCC1=O)N2 (stereo not given) | 1.4 | -0.9 | 1.4 | 0.7 | 5.4 | -8.4 | nt | nt | nt
CC(C)C[C@H]1CNC(=O)C(=O)N1C[C@@H]1CCCN1C[C@H](CC(C)C)N1C[C@H](Cc2ccc(O)cc2)N(CCc2ccccc2)C(=O)C1=O | nt | nt | nt | 2.2 | nt | -2.4 | nt | nt | nt
O=C(c1[nH]c(C(F)(F)F)nc1-c1ccccc1)N1CCN(CCN2CCOCC2)CC1 | nt | nt | -2.3 | -2.6 | nt | 1.4 | nt | nt | nt
O=C(NC(=O)c1c(F)cccc1F)Nc1cccc(Oc2ncc(Cl)cn2)c1 | nt | nt | 3.8 | 4.3 | -0.6 | 3.2 | nt | nt | nt
SMILES | IDE cell inh | TPT1 inhibitor | Rpn11 inh | HNF4A DNA FP | IDE act | CSN deneddyl inh | Rpn11 confirm | MMP-2 inh | Thrombin FP
COc1ccc(C2CC(c3cccs3)=NN2C(=O)COC(=O)c2cncc(Br)c2)cc1OC (stereo not given) | 10.8 | 4.1 | 43.1* | 4.1 | 3.0 | 10.6 | 21.6 | 63.3* | 3.7
CC(=O)Nc1nc2cc([N+](=O)[O-])ccc2s1 | 1.3 | nt | 13.7 | -0.2 | 2.2 | -1.2 | nt | nt | nt
O=C(O)c1ccc(/C=C/c2ccc3cccc(O)c3n2)cc1 | nt | nt | 9.1 | -6.1 | 0.3 | 19.9 | nt | nt | nt
NC(=O)CC(NC(=O)Cc1ccc(Cl)cc1)c1ccc(NC2CCCC2)c([N+](=O)[O-])c1 (stereo not given) | 1.4 | 15.1 | 44.8* | 15.5 | 5.1 | 113.0 | 47.2* | -10.4 | 30.3
O=C(Nc1ccc2nn(-c3ccccc3)nc2c1)c1ccc(Br)o1 | 1.2 | 4.3 | 44.9* | -2.4 | -3.7 | 25.8 | 34.8 | 38.3 | -5.8
O=C(O)CN1C(=O)/C(=C\c2cccc(OC(=O)c3ccco3)c2)SC1=S | 1.0 | -1.7 | -9.6 | 11.8 | 0.7 | -4.9 | nt | nt | nt
CC1(C)CC(=O)C(N=Nc2ccc(-c3ccccc3)cc2)=C(O)C1 | -1.6 | 8.1 | 47.5* | 33.5 | 4.0 | 24.0 | 24.0 | -27.0 | -12.3
COc1ccc2c(-c3cc4ccc(OCc5ccc(F)cc5)cc4oc3=O)cc(=O)oc2c1 | 2.4 | 6.7 | 78.4* | 4.7 | 4.5 | -1.0 | 15.5 | -42.9 | 17.6
COc1ccc2[nH]cc(CCNC(=O)c3ccccc3Cl)c2c1 | -4.9 | -39.2 | 58.8* | 0.8 | 1.3 | 1.7 | -24.8 | -24.0 | -24.3
CNC(=O)c1ccc(NC(=O)CC2SC(N3CCCC3)=NC2=O)cc1 (stereo not given) | 5.6 | nt | -1.3 | 2.1 | -5.3 | -1.6 | nt | nt | nt

Screens: PubChem, several laboratories
